Common to all, as to assay type: functional, organism-based
Assay [1] addresses T1, Glucocorticoid receptor (Rattus norvegicus) (UniProt P06536).
T1 sequence (whole entry): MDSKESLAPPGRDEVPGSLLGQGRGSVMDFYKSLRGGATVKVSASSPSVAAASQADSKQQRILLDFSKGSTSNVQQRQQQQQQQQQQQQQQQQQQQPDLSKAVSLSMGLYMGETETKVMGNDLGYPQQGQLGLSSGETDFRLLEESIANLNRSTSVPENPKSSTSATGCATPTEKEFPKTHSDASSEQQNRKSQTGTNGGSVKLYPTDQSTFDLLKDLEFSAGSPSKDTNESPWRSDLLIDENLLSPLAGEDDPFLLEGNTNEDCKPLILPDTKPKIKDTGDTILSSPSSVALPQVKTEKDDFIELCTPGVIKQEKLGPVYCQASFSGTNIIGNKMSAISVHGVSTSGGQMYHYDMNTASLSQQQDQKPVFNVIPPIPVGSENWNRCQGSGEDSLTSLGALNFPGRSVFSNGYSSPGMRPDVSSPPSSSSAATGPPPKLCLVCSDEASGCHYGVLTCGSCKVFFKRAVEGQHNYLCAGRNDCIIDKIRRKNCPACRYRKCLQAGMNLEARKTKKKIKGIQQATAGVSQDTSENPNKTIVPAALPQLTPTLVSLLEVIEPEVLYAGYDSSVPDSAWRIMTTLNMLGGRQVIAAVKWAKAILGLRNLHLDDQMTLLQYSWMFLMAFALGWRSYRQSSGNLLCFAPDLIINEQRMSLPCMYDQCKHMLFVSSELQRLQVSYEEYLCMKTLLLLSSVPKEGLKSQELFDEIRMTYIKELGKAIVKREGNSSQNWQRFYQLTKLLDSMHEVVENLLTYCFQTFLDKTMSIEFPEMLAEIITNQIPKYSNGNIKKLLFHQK
Description: In vivo antiinflammatory activity in the rat, alpha-tocopherol filled pouch peroral dose; IA = inactive. An outline of the steps:
(§1)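 Rats receive an air-filled pouch injected with 0.5 mL DL-α-tocopherol. Oral doses are given daily for 7 days, starting on the day of pouch formation, as suspensions in 1% gum tragacanth. ED50 is in mg/kg po.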

Assay [2] addresses T1, Glucocorticoid receptor (Rattus norvegicus). Nature of the assay: In vivo glucocorticoid profile, depression of adrenal weight in rat at 5 mg/kg peroral dose. More on the design: dose 5 mg/kg. Summed up:
(§2)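 Two-week oral glucocorticoid profile in rats. Thymus weight, adrenal weight and body weight gain are each expressed as % change from control.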

The target is the same in assay [3]. Description: (§3) In vivo glucocorticoid profile, depression of adrenal weight in rat at 25 mg/kg peroral dose. Further details: dose 25 mg/kg. An outline of the steps:
(§4)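 Two-week oral dosing test in rats. At the end, thymus weight, adrenal weight and body weight gain are recorded and expressed as % change from control.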

Assay [4] has the same target. Nature of the assay: (§5) In vivo glucocorticoid profile, depression of thymus weight in rat at 25 mg/kg peroral dose. Further details: dose 25 mg/kg. Summed up: as §4
Assay [5] has the same target. Nature of the assay: In vivo glucocorticoid profile, depression of body weight gain without altered food consumption in rat at 25 mg/kg peroral dose. Further details: dose 25 mg/kg. Summed up: as §2
The target is the same in assay [6]. Description: (§6) In vivo glucocorticoid profile, depression of body weight gain without altered food consumption in rat at 5 mg/kg peroral dose. More on the design: dose 5 mg/kg. An outline of the steps:
as §2

The target is the same in assay [7]. Nature of the assay: In vivo glucocorticoid profile, depression of thymus weight in rat at 5 mg/kg peroral dose. More on the design: dose 5 mg/kg. Summed up:
as §2

The target is the same in assay [8]. Nature of the assay: In vivo antiinflammatory activity in the rat, alpha-tocopherol filled pouch 100 mg/kg peroral dose; IA = inactive. More on the design: dose 100 mg/kg. Summed up:
as §1

The target is the same in assay [9]. Nature of the assay: (§7) In vivo glucocorticoid profile, depression of adrenal weight in rat at 100 mg/kg peroral dose. Further details: dose 100 mg/kg. Summed up: as §2
For assay [10] the target is unchanged. Nature of the assay: In vivo glucocorticoid profile, depression of thymus weight in rat at 100 mg/kg peroral dose. More on the design: dose 100 mg/kg. An outline of the steps: as §2
Assay [11] shares this target. Nature of the assay: In vivo glucocorticoid profile, depression of body weight gain without altered food consumption in rat at 100 mg/kg peroral dose. Further details: dose 100 mg/kg. An outline of the steps:
as §2

The target is the same in assay [12]. The description is as §6. Further details: dose 5 mg/kg. Summed up: as §4
The source holds these as a separate data set.

Assay [13] has the same target. Description: (§8) In vivo glucocorticoid profile, depression of adrenal weight in rat at 1 mg/kg peroral dose. More on the design: dose 1 mg/kg. Summed up:
as §2

For assay [14] the target is unchanged. Nature of the assay: (§9) In vivo glucocorticoid profile, depression of thymus weight in rat at 1 mg/kg peroral dose. More on the design: dose 1 mg/kg. Summed up:
as §2

Assay [15] has the same target. Description: (§10) In vivo glucocorticoid profile, depression of body weight gain without altered food consumption in rat at 1 mg/kg peroral dose. More on the design: dose 1 mg/kg. Summed up: as §2
For assay [16] the target is unchanged. Nature of the assay: In vivo anti-inflammatory activity in the rat, alpha-tocopherol filled pouch peroral dose. Summed up:
as §1

For assay [17] the target is unchanged. Description: In vivo glucocorticoid profile, depression of adrenal weight in rat at 50 mg/kg peroral dose. Further details: dose 50 mg/kg. Summed up: as §2
Assay [18] has the same target. Nature of the assay: In vivo antiinflammatory activity in the rat, alpha-tocopherol filled pouch 25 mg/kg peroral dose; IA = inactive. Further details: dose 25 mg/kg. Summed up:
as §1

Assay [19] shares this target. Description: In vivo glucocorticoid profile, depression of body weight gain without altered food consumption in rat at 50 mg/kg peroral dose. More on the design: dose 50 mg/kg. An outline of the steps:
as §2

Assay [20] shares this target. Description: In vivo glucocorticoid profile, depression of thymus weight in rat at 50 mg/kg peroral dose. Further details: dose 50 mg/kg. An outline of the steps: as §2
Assay [21] shares this target. The description is as §7. Further details: dose 100 mg/kg. An outline of the steps:
as §4
The source holds these as a separate data set.

Assay [22] shares this target. The assay is described as §3. More on the design: dose 25 mg/kg. An outline of the steps:
as §2
The source holds these as a separate data set.

Assay [23] shares this target. The assay is described as §5. More on the design: dose 25 mg/kg. An outline of the steps:
as §2
The source holds these as a separate data set.

The target is the same in assay [24]. Nature of the assay: In vivo glucocorticoid profile, depression of adrenal weight in rat at 0.2 mg/kg peroral dose. Further details: dose 0.2 mg/kg. Summed up: as §2
The target is the same in assay [25]. The description is as §8. Further details: dose 1 mg/kg. An outline of the steps:
as §4
This is another data set of the same source.

The target is the same in assay [26]. Nature of the assay: In vivo glucocorticoid profile, depression of thymus weight in rat at 0.2 mg/kg peroral dose. More on the design: dose 0.2 mg/kg. An outline of the steps:
as §2

Assay [27] shares this target. Described as §9. Further details: dose 1 mg/kg. Summed up:
as §4
This is another data set of the same source.

The target is the same in assay [28]. Nature of the assay: In vivo glucocorticoid profile, depression of body weight gain without altered food consumption in rat at 0.2 mg/kg peroral dose. Further details: dose 0.2 mg/kg. An outline of the steps: as §2
The target is the same in assay [29]. Described as §10. Further details: dose 1 mg/kg. An outline of the steps:
as §4
The source holds these as a separate data set.

Assay [30] has the same target. Nature of the assay: In vivo antiinflammatory activity in the rat, alpha-tocopherol filled pouch 50 mg/kg peroral dose; IA = inactive. Further details: dose 50 mg/kg.

The source made the active and inactive calls. The rule behind the calls is not given here.

As a reminder, the ED50 is the midpoint of the dose-response relation. With `C[C@]12Cc3cnn(-c4ccccc4)c3C=C1CC[C@@H]1OC3(CC=C12)C(=O)c1ccccc1C3=O`, in assay [1], the ED50 entry is “inactive”. The Change in assay [2] was -38%; in assay [3], -50%; in assay [4] it was -62%; in assay [7], -51%. In addition, the Weight gain in [5] was -86; in assay [6] it was -62.

With `CCOC(=O)C1(C(=O)OCC)CCC=C2[C@@H]1CCC1=Cc3c(cnn3-c3ccc(F)cc3)C[C@@]12C`, the Change in [2] is 0%; in assay [9] it was -47%; in assay [10] it was -80%; in assay [7], 0%. The ED50 entry in assay [8] was “inactive”. The Weight gain is -186 in assay [11] and 0 in assay [6].

As for `C[C@]12Cc3cnn(-c4ccc(F)cc4)c3C=C1CC[C@H]1C2=CCCC1c1ccccn1` (some centres undefined), the ED50 result in assay [1] was “inactive”. The values for the Change in assay [9] and in [10] were -48% and -64%, respectively. For the same molecule, the Weight gain in assay [11] is -88.

For the molecule `CC(=O)C1CC=C2[C@H](CCC3=Cc4c(cnn4-c4ccc(F)cc4)C[C@@]32C)C1C(C)=O` (some centres undefined), in [2], the Change was -40%. For the same molecule, the Weight gain in assay [12] was -80.

On to `C[C@H]1C[C@@H]2[C@H]([C@@H](O)C[C@@]3(C)[C@H]2CC[C@]3(O)C(=O)CO)[C@@]2(C)C=CC(=O)C=C12`, for which the Change is -42% in assay [2], 0% in [13], -40% in [14] and -70% in assay [7]. Also, the Weight gain is -79 in [6] and -45 in [15]. In assay [16], this molecule yielded a 50% effective dose (ED50) of 2 mg/kg.

On to `CC(C)N1C(=O)N(C(C)C)C(=O)C2(CC=C3[C@H](CCC4=Cc5c(cnn5-c5ccc(F)cc5)C[C@@]43C)O2)C1=O`, for which the Change in [17] and in assay [20] was 0% throughout. For the same molecule, the ED50 entry in [18] was “inactive”. Also, the Weight gain in [19] was determined as 0.

For the molecule `CCN1C(=O)N(CC)C(=O)C2(CC=C3[C@H](CCC4=Cc5c(cnn5-c5ccc(F)cc5)C[C@@]43C)O2)C1=O`, the Change is -45% in assay [21], 0% in [22], -34% in assay [23] and -34% in assay [10]. Besides, in assay [18], the ED50 result is “inactive”. In assay [5], this molecule showed a Weight gain of 0.

As for `CN1C(=O)N(C)C(=O)C2(CC=C3[C@H](CCC4=Cc5c(cnn5-c5ccc(F)cc5)C[C@@]43C)O2)C1=O` (stereo in doubt; 12a), the Change in assay [24] is -25%; in [25], -57%; in assay [2], -63%; in assay [26], -28%; in assay [27] it was -71%; in assay [7], -83%. Moreover, the Weight gain in assay [28] was -55; in assay [6], -236; in assay [29] it was -127. Further, in [16], the 50% effect level (ED50) was put at a dose of 2 mg/kg.

As to `C[C@]12Cc3cnn(-c4ccccc4)c3C=C1CC[C@@H]1OC3(CC=C12)C(=O)NC(=O)NC3=O`, the Change in [21] was 0%; in assay [17], 0%; in [10] it was 0%; in assay [20] it was -34%. Moreover, in assay [30], the ED50 result was “inactive”. In addition, the Weight gain in [11] and in assay [19] was 0 each time.

These data come from ChEMBL document CHEMBL1126871, “Non-steroidal glucocorticoid-like substances: receptor binding and in vivo activity” (J Med Chem, 1993).
